# In ChEMBL document CHEMBL3865809, “2-Indolylmethylenebenzofuranones as first effective inhibitors of ABCC2” (Eur J Med Chem, 2016):
# Assays:
# [1] = target: T1, ATP-binding cassette sub-family C member 2 (Homo sapiens, UniProt Q92887); assay: Inhibition of ABCC2 (unknown origin) expressed in MDCK2 cells assessed as inhibition of calcein-AM efflux measured after 30 mins in presence of ABCB1 inhibitor GF120918 and ABCC1 inhibitor MK-571 by flow cytometry; format: cell-based, MDCK-II
# [2] = target: T1, ATP-binding cassette sub-family C member 2; assay: Inhibition of ABCC2 (unknown origin) expressed in human Flp-InTM-293 cells assessed as inhibition of calcein-AM efflux at 5 uM measured after 30 mins in presence of ABCB1 inhibitor GF120918 and ABCC1 inhibitor MK-571 by flow cytometry; format: cell-based; conditions: 0.5 h
# Summary of the method: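 A confirmatory calcein-AM efflux assay was run the same way in Flp-In-293 cells stably transfected with ABCC2 (pcDNA5-FRT-ABCC2 plus pOG44, by electroporation) and in parental Flp-In-293 cells. Fluorescence was read by flow cytometry, with % inhibition computed against the parental line.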
# [3] = target: T1, ATP-binding cassette sub-family C member 2; assay: Inhibition of ABCC2 (unknown origin) expressed in MDCK2 cells assessed as inhibition of calcein-AM efflux at 5 uM measured after 30 mins in presence of ABCB1 inhibitor GF120918 and ABCC1 inhibitor MK-571 by flow cytometry; format: cell-based; conditions: mdck-ii, 0.5 h
# Summary of the method: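 Parental and ABCC2-transfected MDCKII cells were seeded at 3 × 10³ cells/well and grown 48 h at 37 °C in 5% CO2. They were then loaded with 25 nM calcein-AM in the presence of GF120918 and […] MK-571. Intracellular fluorescence was read by flow cytometry in the 525/50 nm channel, collecting ≥5000 events.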
# [4] = Cytotoxicity against wild-type MDCK2 cells measured after 72 hrs by MTT assay; format: toxicity, cell-based, Canis lupus familiaris, MDCK-II; conditions: dog
# Summary of the method: (§1)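 MTT assay in parental and ABCC2-transfected MDCKII cells. Cells were seeded so that they stayed below confluence over 72 h at 37 °C, then exposed to compound from […] for 72 h. MTT at 5 mg/mL was added for 3 h. Formazan was dissolved in DMSO/isopropanol 1:1, and A570 was read and corrected at 690 nm. Mean ± SD of at least three independent experiments; DMSO-only controls run in parallel.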
# [5] = Cytotoxicity against MDCK2 cells expressing ABCC2 measured after 72 hrs by MTT assay; format: toxicity, cell-based, Canis lupus familiaris, MDCK-II; conditions: dog; summary of the method: as §1
# T1 sequence (Q92887 whole entry): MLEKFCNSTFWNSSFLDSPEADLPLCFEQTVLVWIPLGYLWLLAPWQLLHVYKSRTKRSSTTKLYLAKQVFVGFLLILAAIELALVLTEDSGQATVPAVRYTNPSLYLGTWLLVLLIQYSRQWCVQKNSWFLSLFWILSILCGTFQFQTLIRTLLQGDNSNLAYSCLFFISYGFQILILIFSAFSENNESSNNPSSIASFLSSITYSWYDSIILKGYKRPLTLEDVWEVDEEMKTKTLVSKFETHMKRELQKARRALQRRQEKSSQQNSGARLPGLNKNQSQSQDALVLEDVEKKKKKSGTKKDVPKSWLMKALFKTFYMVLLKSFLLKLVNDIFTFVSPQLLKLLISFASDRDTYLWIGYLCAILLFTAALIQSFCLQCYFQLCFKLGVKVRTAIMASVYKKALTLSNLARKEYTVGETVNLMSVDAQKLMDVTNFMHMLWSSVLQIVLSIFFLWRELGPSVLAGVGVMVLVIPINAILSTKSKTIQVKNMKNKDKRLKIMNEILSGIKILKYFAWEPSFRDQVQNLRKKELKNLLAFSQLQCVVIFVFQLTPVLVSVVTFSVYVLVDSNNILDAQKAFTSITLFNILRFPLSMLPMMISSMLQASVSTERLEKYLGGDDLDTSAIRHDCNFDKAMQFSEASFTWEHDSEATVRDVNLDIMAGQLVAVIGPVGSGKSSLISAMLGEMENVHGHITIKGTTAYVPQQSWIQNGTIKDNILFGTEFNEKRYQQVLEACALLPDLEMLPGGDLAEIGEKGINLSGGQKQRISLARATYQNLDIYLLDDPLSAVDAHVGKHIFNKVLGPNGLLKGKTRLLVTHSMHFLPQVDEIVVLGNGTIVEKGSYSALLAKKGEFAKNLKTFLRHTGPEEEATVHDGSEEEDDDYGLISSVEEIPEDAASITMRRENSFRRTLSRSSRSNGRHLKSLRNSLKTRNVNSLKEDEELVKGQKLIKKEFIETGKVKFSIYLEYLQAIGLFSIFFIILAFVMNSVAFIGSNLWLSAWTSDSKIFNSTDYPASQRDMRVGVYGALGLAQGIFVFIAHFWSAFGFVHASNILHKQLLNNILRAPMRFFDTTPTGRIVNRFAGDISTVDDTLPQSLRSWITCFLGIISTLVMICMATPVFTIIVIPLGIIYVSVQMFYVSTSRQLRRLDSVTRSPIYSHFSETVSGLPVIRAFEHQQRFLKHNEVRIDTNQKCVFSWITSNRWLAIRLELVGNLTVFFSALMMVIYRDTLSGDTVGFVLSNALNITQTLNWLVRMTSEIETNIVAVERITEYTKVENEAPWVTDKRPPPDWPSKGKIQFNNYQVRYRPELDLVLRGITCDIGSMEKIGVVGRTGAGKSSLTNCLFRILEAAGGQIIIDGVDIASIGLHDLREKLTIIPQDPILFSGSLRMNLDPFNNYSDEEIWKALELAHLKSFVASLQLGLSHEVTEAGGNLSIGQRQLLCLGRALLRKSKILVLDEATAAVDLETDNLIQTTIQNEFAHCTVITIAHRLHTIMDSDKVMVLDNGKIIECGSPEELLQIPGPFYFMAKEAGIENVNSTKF
IC50 [1],inhibition (INH) [2],inhibition (INH) [3],Structure (SMILES),IC50 at 72 h [4],IC50 at 72 h [5]
13.9 µM,Active,Active,CCCCn1cc(/C=C2\Oc3cc(O)cc(O)c3C2=O)c2cc(OC)ccc21,,
9 µM,Active,Active,CCCCn1c(/C=C2\Oc3cc(O)cc(O)c3C2=O)cc2ccccc21,,
11.1 µM,Active,Active,Cn1c(/C=C2\Oc3cc(O)cc(O)c3C2=O)cc2ccccc21,,
10.6 µM,Active,Active,CC(C)=CCn1cc(/C=C2\Oc3cc(O)cc(O)c3C2=O)c2ccccc21,,
10.5 µM,Active,Active,O=C1/C(=C/c2cn(CC3CCCCC3)c3ccccc23)Oc2cc(O)cc(O)c21,,
12.2 µM,Active,Active,O=C1/C(=C/c2cn(Cc3ccccc3)c3ccccc23)Oc2cc(O)cc(O)c21,,
17.5 µM,Active,Active,COc1cccc(Cn2cc(/C=C3\Oc4cc(O)cc(O)c4C3=O)c3ccccc32)c1,,
14.4 µM,Active,Active,O=C1/C(=C/c2cn(Cc3cccc(Br)c3)c3ccccc23)Oc2cc(O)cc(O)c21,,
11.4 µM,Active,Active,CCCCn1c(C)c(/C=C2\Oc3cc(O)cc(O)c3C2=O)c2ccccc21,,
4.5 µM,Active,Active,CCCCn1cc(/C=C2\Oc3cc(O)cc(O)c3C2=O)c2cccc(C)c21,> 50 µM,> 50 µM
6.3 µM,Active,Active,CCCCn1cc(/C=C2\Oc3cc(O)cc(O)c3C2=O)c2cccc(OC)c21,,
4.8 µM,Active,Active,CCCCn1cc(/C=C2\Oc3cc(O)cc(O)c3C2=O)c2cc(C)ccc21,> 50 µM,> 50 µM
17.8 µM,Active,Active,CCn1cc(/C=C2\Oc3cc(O)cc(O)c3C2=O)c2cc(Br)ccc21,,
4.5 µM,Active,Active,Cn1cc(/C=C2\Oc3cc(O)cc(O)c3C2=O)c2cc(Br)ccc21,> 50 µM,> 50 µM
15.8 µM,Active,Active,O=C1/C(=C/c2cn(CC3CCCCC3)c3ccc(Br)cc23)Oc2cc(O)cc(O)c21,,
8.2 µM,Active,Active,CCCCn1c(/C=C2\Oc3cc(O)cc(O)c3C2=O)c(C)c2ccccc21,,
15.4 µM,Active,Active,CCCCn1cc(/C=C2\Oc3cc(O)cc(O)c3C2=O)c2cc(Br)ccc21,,
7.3 µM,Active,Active,COc1ccc2c(c1)c(/C=C1\Oc3cc(O)cc(O)c3C1=O)cn2Cc1cccc(Br)c1,,
4.1 µM,Active,Active,COc1ccc2c(c1)c(/C=C1\Oc3cc(O)cc(O)c3C1=O)cn2CC1CCCCC1,> 50 µM,> 50 µM
